These results are taken from PubChem BioAssay.

Experiment [1] can be described thus: hit retest on RPL19A-GFP reporter strain – cell-based, S. cerevisiae, flow cytometry, cherry picks, mother/daughter gates, confirmation (AID 2270;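 active = GFP response below 50% of the DMSO control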). The settings on record: 3 h, at 10 µM, stronger effect = lower value, 100 = same GFP as DMSO wells. (In general: In flow cytometry, cells or beads pass a laser one at a time.)
The nature of experiment [2]: yeast TOR pathway reporter LAP4-GFP change – cell-based, cherry picks, flow cytometry, mother/daughter gates, confirmation (AID 2271;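 active = GFP response above 150% of the DMSO control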;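 note: ratio of sample to DMSO plate mean so 100% equals DMSO level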). The note with it: S. cerevisiae LAP4-GFP strain, 3 h, at 10 µM, stronger effect = higher value, 100 means same as DMSO control. Summed up: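 Material – Alexa Fluor 633-labelled Saccharomyces cerevisiae GFP-fusion strain, single-plex · Incubation – compound exposure 3 h at 30 °C, end-over-end rotation · Measured by – GFP by flow cytometry · Measure – median GFP fluorescence as percent of plate-mean DMSO wells · Control set – positive rapamycin (400 ng/mL), negative DMSO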

Experiment [3] is described as follows: TOR pathway reporter MEP2-GFP, retest of hits – S. cerevisiae, flow cytometry GFP, cherry picks, confirmation (AID 2272;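 active = GFP response above 150% of the DMSO control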;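 note: ratio of well signal to plate DMSO mean so 100% equals DMSO level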). The note with it: S. cerevisiae MEP2-GFP strain, 3 h, at 10 µM, stronger effect = higher value.
The nature of experiment [4]: yeast AGP1-GFP fluorescence change, single-dose – cell-based, flow cytometry, S. cerevisiae, cherry picks, confirmation (AID 2273).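 Note: median GFP channel fluorescence over the whole cell population gate.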 The settings on record: S. cerevisiae AGP1-GFP strain, 3 h, at 10 µM.
Experiment [5] in a line: TOR pathway CIT2 reporter hit retest – S. cerevisiae, GFP fusion, cherry picks, mother/daughter gates, confirmation (AID 2274). The settings on record: S. cerevisiae CIT2-GFP strain, flow cytometry, 3 h, at 10 µM, stronger effect = higher value.
Where [6] appears, read: measured here: daughter cell gate.
[7] abbreviates: measured here: mother cell gate.
Where [8] appears, read: measured here: daughter cell gate response.
[9] abbreviates: measured here: mother cell gate response.

The structures appear in SMILES notation. Active and inactive are the calls of the source.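 Rule for the calls, unless noted: active = GFP response above 150% of the DMSO level; inconclusive = fewer than 70 events counted for a yeast strain; inactive = the rest.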

For the compound `COc1ccc(/C=N/Nc2nnc(C)n2N)cc1OC(C)=O`, the GFP response vs DMSO was 99.5% (inactive) in experiment [1], 100% in experiment [1] (setting [6]), 99% in experiment [1] (setting [7]) and 104% (inactive) in experiment [3]. Moreover, the GFP response relative to DMSO is 94.2% (inactive) in experiment [2], 96.5% in experiment [2] (setting [8]) and 92.6% in experiment [2] (setting [9]). For the same compound, the GFP response, % of DMSO in experiment [4] is 102% (inactive); in experiment [5], 104% (inactive); in experiment [5] (setting [6]), 104%; in experiment [5] (setting [7]) it was 103%.
Consider `Cc1cc(Cl)ccc1N=c1ssnc1Cl`, for which the GFP response vs DMSO in experiment [1] was 92.2% (inactive); in experiment [1] (setting [6]) it was 94.2%; in experiment [1] (setting [7]), 86.5%; in experiment [3] it was 109% (inactive). In addition, the GFP response relative to DMSO in experiment [2] is 133% (inactive); in experiment [2] (setting [8]), 114%; in experiment [2] (setting [9]), 145%. The GFP response, % of DMSO was 97.3% (inactive) in experiment [4], 102% (inactive) in experiment [5], 103% in experiment [5] (setting [6]) and 101% in experiment [5] (setting [7]).
In the case of `COc1ccc2c(c1)C=Cc1ccccc1O2`, the GFP response vs DMSO in experiment [1] is 98.4% (inactive); in experiment [1] (setting [6]), 97.6%; in experiment [1] (setting [7]), 99.5%; in experiment [3] it was 98.3% (inactive). For the same compound, the GFP response relative to DMSO was 99.2% (inactive) in experiment [2], 99.2% in experiment [2] (setting [8]) and 99.3% in experiment [2] (setting [9]). In addition, the GFP response, % of DMSO is 95.6% (inactive) in experiment [4], 104% (inactive) in experiment [5], 106% in experiment [5] (setting [6]) and 102% in experiment [5] (setting [7]).
Regarding `CCOC(=O)CCS(=O)(=O)c1nc(-c2ccccc2)cc(C(F)(F)F)n1`, the GFP response vs DMSO was 98.8% (inactive) in experiment [1], 102% in experiment [1] (setting [6]), 93.5% in experiment [1] (setting [7]) and 146% (inactive) in experiment [3]. Further, the GFP response relative to DMSO is 164% (active) in experiment [2], 153% in experiment [2] (setting [8]) and 170% in experiment [2] (setting [9]). Further, the GFP response, % of DMSO in experiment [4] was 127% (inactive); in experiment [5] it was 100% (inactive); in experiment [5] (setting [6]), 106%; in experiment [5] (setting [7]) it was 92.3%.
Regarding `NC(=O)C1CCN(C(=S)NCCc2ccccc2)CC1`, the GFP response vs DMSO in experiment [1] is 97.3% (inactive); in experiment [1] (setting [6]), 99.5%; in experiment [1] (setting [7]), 97.1%; in experiment [3], 99.3% (inactive). Moreover, the GFP response relative to DMSO in experiment [2] is 91.8% (inactive); in experiment [2] (setting [8]), 91.3%; in experiment [2] (setting [9]), 93.4%. In addition, the GFP response, % of DMSO in experiment [4] was 102% (inactive); in experiment [5] it was 101% (inactive); in experiment [5] (setting [6]), 103%; in experiment [5] (setting [7]) it was 103%.
For the compound `Cc1ccccc1N1C(=O)C(Cl)=C(N2CCN(c3ccccc3)CC2)C1=O`, the GFP response vs DMSO in experiment [1] is 100% (inactive); in experiment [1] (setting [6]), 98.7%; in experiment [1] (setting [7]), 100%; in experiment [3], 100% (inactive). Further, the GFP response relative to DMSO in experiment [2] is 101% (inactive); in experiment [2] (setting [8]), 102%; in experiment [2] (setting [9]), 102%. The GFP response, % of DMSO in experiment [4] is 93% (inactive); in experiment [5], 95.2% (inactive); in experiment [5] (setting [6]), 94.8%; in experiment [5] (setting [7]), 94.4%.
For `Cc1cc(NC(c2ccc(Cl)cc2)c2ccc3cccnc3c2O)no1` (stereo unspecified), the GFP response vs DMSO is 97.8% (inactive) in experiment [1], 97.4% in experiment [1] (setting [6]), 97.6% in experiment [1] (setting [7]) and 100% (inactive) in experiment [3]. Also, the GFP response relative to DMSO in experiment [2] was 108% (inactive); in experiment [2] (setting [8]) it was 104%; in experiment [2] (setting [9]) it was 113%. In addition, the GFP response, % of DMSO was 94.5% (inactive) in experiment [4], 98.3% (inactive) in experiment [5], 99.1% in experiment [5] (setting [6]) and 98.5% in experiment [5] (setting [7]).
Take `Cc1cccc(Sc2ccc([N+](=O)[O-])cn2)c1`: the GFP response vs DMSO in experiment [1] was 98.6% (inactive); in experiment [1] (setting [6]), 98.9%; in experiment [1] (setting [7]) it was 98%; in experiment [3], 105% (inactive). In addition, the figures for the GFP response relative to DMSO in experiment [2], in experiment [2] (setting [8]) and in experiment [2] (setting [9]) were 92.4% (inactive), 92% and 92%, respectively. In addition, the GFP response, % of DMSO in experiment [4] is 104% (inactive); in experiment [5], 103% (inactive); in experiment [5] (setting [6]), 103%; in experiment [5] (setting [7]) it was 104%.
`CCS(=O)(=O)N1N=C(c2ccccc2)CC1c1ccc2nccnc2c1` (stereo unspecified): the GFP response vs DMSO in experiment [1] is 98.4% (inactive); in experiment [1] (setting [6]) it was 98.9%; in experiment [1] (setting [7]), 99.3%; in experiment [3] it was 116% (inactive). The GFP response relative to DMSO was 105% (inactive) in experiment [2], 103% in experiment [2] (setting [8]) and 104% in experiment [2] (setting [9]). For the same compound, the GFP response, % of DMSO in experiment [4] was 104% (inactive); in experiment [5] it was 105% (inactive); in experiment [5] (setting [6]) it was 105%; in experiment [5] (setting [7]), 107%.
In the case of `O=C(Nc1ccccc1O)c1ccc(Cl)cc1`, the GFP response vs DMSO was 96.8% (inactive) in experiment [1], 95.6% in experiment [1] (setting [6]), 96.6% in experiment [1] (setting [7]) and 102% (inactive) in experiment [3]. Besides, the GFP response relative to DMSO was 98.7% (inactive) in experiment [2], 100% in experiment [2] (setting [8]) and 100% in experiment [2] (setting [9]). Moreover, the GFP response, % of DMSO is 97.8% (inactive) in experiment [4], 100% (inactive) in experiment [5], 99.7% in experiment [5] (setting [6]) and 98.7% in experiment [5] (setting [7]).
As to `COc1ccc(/C=C2/C(=O)ON=C2c2ccccc2)cc1OC`, the GFP response vs DMSO in experiment [1] was 102% (inactive); in experiment [1] (setting [6]), 107%; in experiment [1] (setting [7]), 99.2%; in experiment [3] it was 102% (inactive). Besides, the results for the GFP response relative to DMSO in experiment [2], in experiment [2] (setting [8]) and in experiment [2] (setting [9]) were 101% (inactive), 102% and 99.5%, respectively. In addition, the GFP response, % of DMSO in experiment [4] is 101% (inactive); in experiment [5], 102% (inactive); in experiment [5] (setting [6]), 106%; in experiment [5] (setting [7]), 95.6%.
Take `CN1CCN(CC(=O)N2CCn3c4c(c5cc(C6CCCCC6)ccc53)CCCC42)CC1` (stereo unspecified): the GFP response vs DMSO was 90.7% (inactive) in experiment [1], 86.4% in experiment [1] (setting [6]), 92.7% in experiment [1] (setting [7]) and 108% (inactive) in experiment [3]. Besides, the GFP response relative to DMSO in experiment [2] was 116% (inactive); in experiment [2] (setting [8]) it was 109%; in experiment [2] (setting [9]) it was 119%. Further, the GFP response, % of DMSO in experiment [4] was 95.8% (inactive); in experiment [5], 90.7% (inactive); in experiment [5] (setting [6]) it was 89%; in experiment [5] (setting [7]) it was 88.6%.
As to `O=C(COc1ccccc1[N+](=O)[O-])Nc1ccc(NC(=O)c2cc3ccccc3o2)cc1`, the GFP response vs DMSO in experiment [1] was 100% (inactive); in experiment [1] (setting [6]), 98.9%; in experiment [1] (setting [7]), 99.3%; in experiment [3], 103% (inactive). In addition, the GFP response relative to DMSO in experiment [2] is 88.7% (inactive); in experiment [2] (setting [8]), 92%; in experiment [2] (setting [9]), 88.9%. In addition, the GFP response, % of DMSO in experiment [4] is 99.8% (inactive); in experiment [5], 92.2% (inactive); in experiment [5] (setting [6]) it was 92.1%; in experiment [5] (setting [7]), 91.8%.
Take `CCOC(=O)c1c(C)oc2c1c(C(c1ccncc1)N1CCOCC1)c(O)c1ccccc12` (stereo unspecified): the GFP response vs DMSO in experiment [1] was 102% (inactive); in experiment [1] (setting [6]) it was 109%; in experiment [1] (setting [7]) it was 89.6%; in experiment [3], 131% (inactive). Besides, the results for the GFP response relative to DMSO in experiment [2], in experiment [2] (setting [8]) and in experiment [2] (setting [9]) were 186% (active), 167% and 180%, respectively. The GFP response, % of DMSO in experiment [4] is 101% (inactive); in experiment [5] it was 103% (inactive); in experiment [5] (setting [6]), 114%; in experiment [5] (setting [7]), 94.4%.
In the case of `O=Nc1c(O)c2ccccc2c2ccccc12`, the GFP response vs DMSO is 113% (inactive) in experiment [1], 109% in experiment [1] (setting [6]), 111% in experiment [1] (setting [7]) and 111% (inactive) in experiment [3]. The results for the GFP response relative to DMSO in experiment [2], in experiment [2] (setting [8]) and in experiment [2] (setting [9]) were 114% (inactive), 113% and 119%, respectively. The GFP response, % of DMSO in experiment [4] is 104% (inactive); in experiment [5] it was 107% (inactive); in experiment [5] (setting [6]) it was 106%; in experiment [5] (setting [7]), 105%.
As for `CC1(C)CC(=O)C(C(C2=C(O)CC(C)(C)CC2=O)c2cccs2)C(=O)C1` (stereo unspecified), the GFP response vs DMSO in experiment [1] is 100% (inactive); in experiment [1] (setting [6]) it was 103%; in experiment [1] (setting [7]) it was 101%; in experiment [3], 97.5% (inactive). Moreover, the GFP response relative to DMSO in experiment [2] is 100% (inactive); in experiment [2] (setting [8]), 102%; in experiment [2] (setting [9]), 100%. For the same compound, the GFP response, % of DMSO in experiment [4] was 94.3% (inactive); in experiment [5] it was 101% (inactive); in experiment [5] (setting [6]) it was 102%; in experiment [5] (setting [7]) it was 99.1%.
